{"source": "ChEMBL document CHEMBL1154143", "about": "“Cytotoxic and anti-inflammatory cembranoids from the soft coral Lobophytum crassum” (J Nat Prod, 2008)", "data": [{"tested_on": "HepG2", "experiment": "Cytotoxicity against human HepG2 cells by MTT assay", "type": "functional, cell-based", "in_short": "(§1)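 Human cancer cell lines obtained from ATCC. Cytotoxicity read by MTT colorimetric method.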", "units": {"IC50": "µg/mL"}, "values": [{"smiles": "C/C1=C\\[C@@H]2OC(=O)[C@@H](CN(C)C)[C@@H]2CCC(C)/C=C/C/C(C(=O)O)=C/CC1", "note": "(stereo not given in full)", "IC50": "> 5"}, {"smiles": "C=C(CO)[C@@H]1CC/C(C)=C/CC/C(C)=C/CC/C(C)=C/[C@@H]1O", "IC50": "> 5"}, {"smiles": "C=C1C(=O)O[C@H]2C/C(C)=C/[C@@H](O)C/C(C)=C/CC/C(C)=C/C[C@H]12", "note": "[CRASSUMOLIDE A]", "IC50": "> 5"}, {"smiles": "C=C1C(=O)O[C@H]2/C=C(\\C)CC/C=C(\\CO)CC/C=C(\\C)CC[C@@H]12", "note": "[CRASSUMOLIDE B]", "IC50": "> 5"}, {"smiles": "C=C1C(=O)O[C@H]2/C=C(\\C)CC/C=C(\\C(=O)OC)CC/C=C(\\C)CC[C@@H]12", "note": "[CRASSUMOLIDE C]", "IC50": "> 5"}, {"smiles": "C=C1C(=O)O[C@H]2/C=C(\\C)CC/C=C(\\C)C/C=C/[C@](C)(O)CC[C@@H]12", "note": "[CRASSUMOLIDE D]", "IC50": "> 5"}]}, {"tested_on": "not listed separately", "experiment": "Cytotoxicity against human Hep3B cells by MTT assay", "type": "functional, cell-based, Hep 3B2", "in_short": "as §1", "units": {"IC50": "µg/mL"}, "values": [{"smiles": "C/C1=C\\[C@@H]2OC(=O)[C@@H](CN(C)C)[C@@H]2CCC(C)/C=C/C/C(C(=O)O)=C/CC1", "note": "(stereo not given in full)", "IC50": "> 5"}, {"smiles": "C=C(CO)[C@@H]1CC/C(C)=C/CC/C(C)=C/CC/C(C)=C/[C@@H]1O", "IC50": "> 5"}, {"smiles": "C=C1C(=O)O[C@H]2C/C(C)=C/[C@@H](O)C/C(C)=C/CC/C(C)=C/C[C@H]12", "note": "[CRASSUMOLIDE A]", "IC50": "> 5"}, {"smiles": "C=C1C(=O)O[C@H]2/C=C(\\C)CC/C=C(\\CO)CC/C=C(\\C)CC[C@@H]12", "note": "[CRASSUMOLIDE B]", "IC50": "> 5"}, {"smiles": "C=C1C(=O)O[C@H]2/C=C(\\C)CC/C=C(\\C(=O)OC)CC/C=C(\\C)CC[C@@H]12", "note": "[CRASSUMOLIDE C]", "IC50": "> 5"}, {"smiles": "C=C1C(=O)O[C@H]2/C=C(\\C)CC/C=C(\\C)C/C=C/[C@](C)(O)CC[C@@H]12", "note": "[CRASSUMOLIDE D]", "IC50": "> 5"}]}, {"tested_on": "MDA-MB-231", "experiment": "Cytotoxicity against human MDA-MB-231 cells by MTT assay", "type": "functional, cell-based", "in_short": "as §1", "units": {"IC50": "µg/mL"}, "values": [{"smiles": "C/C1=C\\[C@@H]2OC(=O)[C@@H](CN(C)C)[C@@H]2CCC(C)/C=C/C/C(C(=O)O)=C/CC1", "note": "(stereo not given in full)", "IC50": "> 5"}, {"smiles": "C=C(CO)[C@@H]1CC/C(C)=C/CC/C(C)=C/CC/C(C)=C/[C@@H]1O", "IC50": "> 5"}, {"smiles": "C=C1C(=O)O[C@H]2C/C(C)=C/[C@@H](O)C/C(C)=C/CC/C(C)=C/C[C@H]12", "note": "[CRASSUMOLIDE A]", "IC50": "> 5"}, {"smiles": "C=C1C(=O)O[C@H]2/C=C(\\C)CC/C=C(\\CO)CC/C=C(\\C)CC[C@@H]12", "note": "[CRASSUMOLIDE B]", "IC50": "> 5"}, {"smiles": "C=C1C(=O)O[C@H]2/C=C(\\C)CC/C=C(\\C(=O)OC)CC/C=C(\\C)CC[C@@H]12", "note": "[CRASSUMOLIDE C]", "IC50": "> 5"}, {"smiles": "C=C1C(=O)O[C@H]2/C=C(\\C)CC/C=C(\\C)C/C=C/[C@](C)(O)CC[C@@H]12", "note": "[CRASSUMOLIDE D]", "IC50": "> 5"}]}, {"tested_on": "MCF7", "experiment": "Cytotoxicity against human MCF7 cells by MTT assay", "type": "functional, cell-based", "in_short": "as §1", "units": {"IC50": "µg/mL"}, "values": [{"smiles": "C/C1=C\\[C@@H]2OC(=O)[C@@H](CN(C)C)[C@@H]2CCC(C)/C=C/C/C(C(=O)O)=C/CC1", "note": "(stereo not given in full)", "IC50": "> 5"}, {"smiles": "C=C(CO)[C@@H]1CC/C(C)=C/CC/C(C)=C/CC/C(C)=C/[C@@H]1O", "IC50": "> 5"}, {"smiles": "C=C1C(=O)O[C@H]2C/C(C)=C/[C@@H](O)C/C(C)=C/CC/C(C)=C/C[C@H]12", "note": "[CRASSUMOLIDE A]", "IC50": "> 5"}, {"smiles": "C=C1C(=O)O[C@H]2/C=C(\\C)CC/C=C(\\CO)CC/C=C(\\C)CC[C@@H]12", "note": "[CRASSUMOLIDE B]", "IC50": "> 5"}, {"smiles": "C=C1C(=O)O[C@H]2/C=C(\\C)CC/C=C(\\C(=O)OC)CC/C=C(\\C)CC[C@@H]12", "note": "[CRASSUMOLIDE C]", "IC50": "> 5"}, {"smiles": "C=C1C(=O)O[C@H]2/C=C(\\C)CC/C=C(\\C)C/C=C/[C@](C)(O)CC[C@@H]12", "note": "[CRASSUMOLIDE D]", "IC50": "> 5"}]}, {"tested_on": "A549", "experiment": "Cytotoxicity against human A549 cells by MTT assay", "type": "functional, cell-based", "in_short": "as §1", "units": {"IC50": "µg/mL"}, "values": [{"smiles": "C/C1=C\\[C@@H]2OC(=O)[C@@H](CN(C)C)[C@@H]2CCC(C)/C=C/C/C(C(=O)O)=C/CC1", "note": "(stereo not given in full)", "IC50": "> 5"}, {"smiles": "C=C(CO)[C@@H]1CC/C(C)=C/CC/C(C)=C/CC/C(C)=C/[C@@H]1O", "IC50": "> 5"}, {"smiles": "C=C1C(=O)O[C@H]2C/C(C)=C/[C@@H](O)C/C(C)=C/CC/C(C)=C/C[C@H]12", "note": "[CRASSUMOLIDE A]", "IC50": "> 5"}, {"smiles": "C=C1C(=O)O[C@H]2/C=C(\\C)CC/C=C(\\CO)CC/C=C(\\C)CC[C@@H]12", "note": "[CRASSUMOLIDE B]", "IC50": "> 5"}, {"smiles": "C=C1C(=O)O[C@H]2/C=C(\\C)CC/C=C(\\C(=O)OC)CC/C=C(\\C)CC[C@@H]12", "note": "[CRASSUMOLIDE C]", "IC50": "> 5"}, {"smiles": "C=C1C(=O)O[C@H]2/C=C(\\C)CC/C=C(\\C)C/C=C/[C@](C)(O)CC[C@@H]12", "note": "[CRASSUMOLIDE D]", "IC50": "> 5"}]}, {"tested_on": "Ca9-22", "experiment": "Cytotoxicity against human Ca9-22 cells by MTT assay", "type": "functional, cell-based", "in_short": "as §1", "units": {"IC50": "µg/mL"}, "values": [{"smiles": "C/C1=C\\[C@@H]2OC(=O)[C@@H](CN(C)C)[C@@H]2CCC(C)/C=C/C/C(C(=O)O)=C/CC1", "note": "(stereo not given in full)", "IC50": "> 5"}, {"smiles": "C=C(CO)[C@@H]1CC/C(C)=C/CC/C(C)=C/CC/C(C)=C/[C@@H]1O", "IC50": "> 5"}, {"smiles": "C=C1C(=O)O[C@H]2C/C(C)=C/[C@@H](O)C/C(C)=C/CC/C(C)=C/C[C@H]12", "note": "[CRASSUMOLIDE A]", "IC50": 3.2}, {"smiles": "C=C1C(=O)O[C@H]2/C=C(\\C)CC/C=C(\\CO)CC/C=C(\\C)CC[C@@H]12", "note": "[CRASSUMOLIDE B]", "IC50": "> 5"}, {"smiles": "C=C1C(=O)O[C@H]2/C=C(\\C)CC/C=C(\\C(=O)OC)CC/C=C(\\C)CC[C@@H]12", "note": "[CRASSUMOLIDE C]", "IC50": 1.7}, {"smiles": "C=C1C(=O)O[C@H]2/C=C(\\C)CC/C=C(\\C)C/C=C/[C@](C)(O)CC[C@@H]12", "note": "[CRASSUMOLIDE D]", "IC50": "> 5"}]}, {"tested_on": "RAW264.7", "experiment": "Antiinflammatory activity in mouse RAW264.7 cells assessed as reduction in LPS-induced iNOS protein level at 10 uM treated 5 mins before LPS challenge by Western blot analysis relative to control", "type": "functional", "design": "scale not given: the % may be the effect or the level left", "in_short": "(§2)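 Murine RAW 264.7 macrophages kept in DMEM with 10% heat-inactivated FBS at 37 °C, 5% CO2. Compound added 5 min before LPS (0.01 µg/mL), then 16 h incubation. Lysates of equal protein run on SDS-PAGE and blotted. iNOS and COX-2 probed, β-actin used as loading control, ECL detection. Band IOD expressed relative to the LPS-only control. One-way ANOVA with Student-Newman-Keuls test.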", "units": {"Activity": "%"}, "values": [{"smiles": "C=C1C(=O)O[C@H]2C/C(C)=C/[C@@H](O)C/C(C)=C/CC/C(C)=C/C[C@H]12", "note": "[CRASSUMOLIDE A]", "Activity": 26.8}, {"smiles": "C=C1C(=O)O[C@H]2/C=C(\\C)CC/C=C(\\C(=O)OC)CC/C=C(\\C)CC[C@@H]12", "note": "[CRASSUMOLIDE C]", "Activity": 2.3}]}, {"tested_on": "RAW264.7", "experiment": "Antiinflammatory activity in mouse RAW264.7 cells assessed as reduction in LPS-induced COX2 protein level at 10 uM treated 5 mins before LPS challenge by Western blot analysis relative to control", "type": "functional", "design": "scale not given: the % may be the effect or the level left", "in_short": "as §2", "units": {"Activity": "%"}, "values": [{"smiles": "C=C1C(=O)O[C@H]2C/C(C)=C/[C@@H](O)C/C(C)=C/CC/C(C)=C/C[C@H]12", "note": "[CRASSUMOLIDE A]", "Activity": 50.2}, {"smiles": "C=C1C(=O)O[C@H]2/C=C(\\C)CC/C=C(\\C(=O)OC)CC/C=C(\\C)CC[C@@H]12", "note": "[CRASSUMOLIDE C]", "Activity": 34.5}]}]}
